Published values pooled from the literature.
Lines come from different studies, so protocols differ.
Observed: cell growth or viability

Compound | cell line | technique | tested at | time | endpoint | result
CN(C)CCN(C)C(=O)c1ccc(-c2nc3ccc4[nH]ncc4c3c3c2CCCCC3)cc1 | MV4-11 | resazurin |  | 72 h | GI50 | 383 nM
NCc1ccc(-c2nn(Cc3ccccn3)c3cccnc23)o1 | RBE | ATP luminescence | 46 µM | 72 h | inhibition | 74%
NCC(=O)Nc1ccccc1/N=c1\cc(-c2ccc3c(c2)OCCO3)oc2cc(F)ccc12 | MDA-MB-468 | CCK-8 | 1 µM |  | inhibition | 11.8%
C[C@H](Nc1ccc2c(c1)OCCn1cc(N3C(=O)OC[C@H]3C(F)F)nc1-2)C(N)=O | MDA-MB-361 | ATP luminescence |  | 5 days | EC50 | 7.5 nM
OCc1coc(-c2nn(Cc3ccccc3)c3ccccc23)n1 | RBE | ATP luminescence | 46 µM | 72 h | inhibition | 32%
O=C(NC1CCCCC1)c1ccc(-c2nc3ccc4[nH]ncc4c3c3c2CCCC3)cc1 | MV4-11 | resazurin |  | 72 h | GI50 | 4300 nM
OCC1CCC(c2nn(Cc3ccccc3)c3ccccc23)O1 (stereo not shown) | RBE | ATP luminescence | 46 µM | 72 h | inhibition | 13%
COC(=O)CNC(=O)C(=O)OC | HBL1 | ATP luminescence | 0.5 µM | 5 days | viability | 113%
OCc1ccc(-c2ccn(Cc3ccccc3)n2)o1 | RBE | ATP luminescence | 46 µM | 72 h | inhibition | 47%
CN(C)CCN(C)C(=O)c1ccc(-c2nc3ccc4[nH]ncc4c3c3c2CCCCC3)cn1 | MV4-11 | resazurin |  | 72 h | GI50 | 581 nM
C[C@H](N)C(=O)Nc1ccccc1/N=c1\cc(-c2ccc3c(c2)OCCO3)oc2cc(F)ccc12 | MDA-MB-468 | CCK-8 | 1 µM |  | inhibition | 12.8%
NC(=O)c1ccc(-c2nc3ccc4[nH]ncc4c3c3c2CCCC3)cc1 | MV4-11 | resazurin |  | 72 h | GI50 | 57 nM
CS(=O)(=O)NCCC(=O)Nc1ccccc1/N=c1\cc(-c2ccc3nc(N)oc3c2)oc2ccccc12 | MDA-MB-468 | CCK-8 | 1 µM |  | inhibition | 3.19%
O=C(CCCCCCC(=O)Nc1ccccc1)NO | HBL1 | ATP luminescence | 0.1 µM | 5 days | viability | 132%
OCc1ccc(-c2nn(Cc3ccccn3)c3cccnc23)o1 | RBE | ATP luminescence | 46 µM | 72 h | inhibition | 76%
CN1CCN(C(=O)c2ccc(-c3nc4ccc5[nH]ncc5c4c4c3CCCC4)cc2)CC1 | MV4-11 | resazurin |  | 72 h | GI50 | 1300 nM
COc1ccc2/c(=N/c3ccccc3NC(=O)[C@H](C)N)cc(-c3ccc4c(c3)OCCO4)oc2c1 | MDA-MB-468 | CCK-8 | 1 µM |  | inhibition | 13.4%
O=C(/C=C/c1cccc(C(=O)NO)c1)NO | HBL1 | ATP luminescence | 0.1 µM | 5 days | viability | 119%
CCN(Cc1ccc(C)cc1)c1ccc(CO)c(Cl)c1 | RBE | ATP luminescence | 46 µM | 72 h | inhibition | 95%
CC(C)(C)[C@H](N)C(=O)Nc1ccccc1/N=c1\cc(-c2ccc3c(c2)OCCO3)oc2cc(F)ccc12 | MDA-MB-468 | CCK-8 | 1 µM |  | inhibition | -0.62%
CN(C)CCNC(=O)c1ccc(-c2nc3ccc4[nH]ncc4c3c3c2CCCC3)cc1 | MV4-11 | resazurin |  | 72 h | GI50 | 25 nM
O=C(OCc1ccccc1)n1nc(-c2ccc(CO)o2)c2ccccc21 | RBE | ATP luminescence | 46 µM | 72 h | inhibition | 55%
COc1ccc2/c(=N/c3ccccc3NC(=O)[C@@H](N)C(C)(C)C)cc(-c3ccc4c(c3)OCCO4)oc2c1 | MDA-MB-468 | CCK-8 | 1 µM |  | inhibition | 10.8%
Cc1n[nH]c2ccc3nc(-c4ccc(C(=O)NCCN5CCCC5)cc4)c4c(c3c12)CCCC4 | MV4-11 | resazurin |  | 72 h | GI50 | 428 nM
Nc1nc2ccc(-c3c/c(=N\c4ccccc4NC(=O)CCN4CCOCC4)c4ccccc4o3)cc2o1 | MDA-MB-468 | CCK-8 | 1 µM |  | inhibition | 0.34%
Cc1n[nH]c2ccc3nc(-c4ccc(C(=O)N(C)CCN(C)C)cc4)c4c(c3c12)CCCCC4 | MV4-11 | resazurin |  | 72 h | GI50 | 522 nM
O=C(Nc1ccccc1/N=c1\cc(-c2ccc3c(c2)OCCO3)oc2cc(F)ccc12)N1CCOCC1 | MDA-MB-468 | CCK-8 | 1 µM |  | inhibition | -2.71%
CCN(Cc1ccc(F)cc1F)c1ccc(CO)c(Cl)c1 | RBE | ATP luminescence | 46 µM | 72 h | inhibition | 82%
